Measurements reported in ChEMBL document CHEMBL1151718, “Design, synthesis, and biological characterization of a caspase 3/7 selective isatin labeled with 2-[18F]fluoroethylazide” (J Med Chem, 2008).
One block for each molecule: values may come before it. Active and inactive are the calls of the source. No cut-off for these calls is given here.

Legend:
[1] = Lipophilicity, log P of the compound; format: physicochemical; conditions: octanol/water
[2] = Metabolic stability in mouse liver S9 fraction at pH 7.4; format: ADME, subcellular; conditions: s9, pH 7.4
Procedure, shortened: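 Mouse liver homogenized in 50 mM Tris–150 mM KCl–HCl pH 7.4 and spun at 10000g for 30 min to give S9. Compound (10 µL of 10 mM stock) was incubated with S9 (20 µL of 33.26 mg/mL) and 0.5 mM NADPH in Tris-HCl pH 7.4 (1 mL total), 60 min at 37 °C in air. Stopped with ice-cold acetonitrile and analyzed by gradient reverse-phase HPLC.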

[3] = molecular target: T1, Caspase-3 (Homo sapiens, UniProt P42574); assay: Inhibition of human recombinant caspase 3 assessed as accumulation of 7-amino-4-methylcoumarin substrate
T1 sequence (P42574 whole entry): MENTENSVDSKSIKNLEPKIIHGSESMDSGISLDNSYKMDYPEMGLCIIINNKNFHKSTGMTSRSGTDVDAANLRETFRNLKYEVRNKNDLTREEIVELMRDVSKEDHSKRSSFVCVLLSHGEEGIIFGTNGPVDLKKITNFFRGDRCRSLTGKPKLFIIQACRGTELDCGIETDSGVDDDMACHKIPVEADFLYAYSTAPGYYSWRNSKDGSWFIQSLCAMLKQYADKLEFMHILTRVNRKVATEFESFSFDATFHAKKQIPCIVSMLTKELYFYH
Procedure, shortened: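 Substrates at 10 µM: Ac-DEVD-AMC (caspase 3), Ac-VEID-AMC (caspase 6), Ac-IETD-AMC (caspase 8), added after 10 min preincubation with inhibitor (5 pM–500 µM). Duplicates, two runs; EC50 by nonlinear regression.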

[4] = Chemical stability assessed as half life; format: physicochemical
[5] = tested on: Liver; assay: Metabolic stability […] mouse liver assessed as ratio of peak to total radioactivity present on chromatogram at 3.7 MBq, iv after 2 mins; format: ADME, organism-based; conditions: in vivo
Procedure, shortened: (§1)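 [¹⁸F]15 (7.4 MBq) injected iv into non-tumor-bearing C3H/hej mice. Plasma and liver were snap-frozen, extracted with ice-cold acetonitrile (liver homogenized), centrifuged and dried. Extracts were analyzed by reverse-phase C18 radio-HPLC (ammonium formate/methanol:acetonitrile gradient). Percent parent = parent peak relative to total chromatogram radioactivity. Plasma: average of 3 studies per time point; liver: individual results from two samples.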

[6] = Increase in drug uptake in mouse RIF1 cells after 60 mins relative to control; format: ADME, cell-based; conditions: rif-1, 1 h
Procedure, shortened: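 RIF-1 murine fibrosarcoma cells, plated in triplicate 2–3 days ahead, were exposed to CDDP at 100 µM or to vehicle (0.1% DMSO) for 48 h. About 10 µCi/well of the 18F tracer was then taken up for 60 min at 37 °C. Cells were collected, washed, resuspended in PBS and gamma-counted. Decay-corrected counts/min were normalised to mg protein (BCA), and the treated level was compared with the untreated one.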

[7] = tested on: Plasma; assay: Metabolic stability in […] mouse plasma assessed as ratio of peak to total radioactivity present on chromatogram at 3.7 MBq, iv after 2 mins; format: ADME, organism-based, RIF-1; conditions: in vivo, in the assay text read “7.4 MBq” for “3.7 MBq”; procedure, shortened: as §1
[8] = tested on: Plasma; assay: Metabolic stability in […] mouse plasma assessed as ratio of peak to total radioactivity present on chromatogram at 3.7 MBq, iv after 15 mins; format: ADME, organism-based; conditions: in vivo, 0.25 h; procedure, shortened: as §1
[9] = molecular target: T2, Caspase-3 (Mus musculus) (UniProt P70677); assay: Inhibition of caspase 3 in mouse RIF1 cells assessed as disruption of cisplatin-stimulated PARP induction by Western blot; format: cell-based; conditions: RIF-1
T2 sequence (whole entry): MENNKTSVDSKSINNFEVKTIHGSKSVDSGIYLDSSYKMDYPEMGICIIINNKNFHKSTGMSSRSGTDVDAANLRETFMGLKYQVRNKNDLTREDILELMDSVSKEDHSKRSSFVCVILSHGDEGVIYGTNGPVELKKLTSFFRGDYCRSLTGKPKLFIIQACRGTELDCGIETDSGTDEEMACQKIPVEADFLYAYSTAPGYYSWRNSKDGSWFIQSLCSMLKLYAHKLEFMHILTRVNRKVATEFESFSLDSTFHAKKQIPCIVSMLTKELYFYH
Procedure, shortened: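 RIF-1 murine fibrosarcoma cells were pretreated 15 min with caspase inhibitors (Z-VAD-FMK 100 µM as control), then given cisplatin 100 µM for 48 h. Lysates were made in RIPA with protease/phosphatase inhibitors, and 30 µg protein was run on 4–12% SDS-PAGE and blotted to PVDF. Probed with anti-cleaved PARP (89 kDa fragment) and α-tubulin loading control, detected by ECL.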

[10] = molecular target: T3, Caspase-6 (Homo sapiens, UniProt P55212); assay: Inhibition of human recombinant caspase 6 assessed as accumulation of 7-amino-4-methylcoumarin substrate
T3 sequence (P55212 whole entry): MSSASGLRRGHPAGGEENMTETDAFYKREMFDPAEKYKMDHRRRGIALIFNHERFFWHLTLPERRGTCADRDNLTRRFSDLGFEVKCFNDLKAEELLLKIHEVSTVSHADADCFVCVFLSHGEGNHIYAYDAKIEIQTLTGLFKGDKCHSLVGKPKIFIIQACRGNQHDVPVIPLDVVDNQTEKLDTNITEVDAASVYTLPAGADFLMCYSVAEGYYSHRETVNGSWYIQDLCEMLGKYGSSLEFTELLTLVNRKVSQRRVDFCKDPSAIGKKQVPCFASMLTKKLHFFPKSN
Procedure, shortened: (§2)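 Substrates at 10 µM: Ac-DEVD-AMC (caspase 3), Ac-VEID-AMC (caspase 6), Ac-IETD-AMC (caspase 8), added after 10 min preincubation with inhibitor (5 pM–500 µM). 7-AMC read after 30 min at ex 355/em 460 nm. Duplicates, two runs; EC50 by nonlinear regression.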

[11] = molecular target: Caspase-8 (Homo sapiens, UniProt Q14790); assay: Inhibition of human recombinant caspase 8 assessed as accumulation of 7-amino-4-methylcoumarin substrate; procedure, shortened: as §2
[12] = molecular target: T4, Caspase-1 (Homo sapiens, UniProt P29466); assay: Inhibition of human recombinant caspase 1 assessed as accumulation of 7-amino-4-methylcoumarin substrate
T4 sequence (P29466 whole entry): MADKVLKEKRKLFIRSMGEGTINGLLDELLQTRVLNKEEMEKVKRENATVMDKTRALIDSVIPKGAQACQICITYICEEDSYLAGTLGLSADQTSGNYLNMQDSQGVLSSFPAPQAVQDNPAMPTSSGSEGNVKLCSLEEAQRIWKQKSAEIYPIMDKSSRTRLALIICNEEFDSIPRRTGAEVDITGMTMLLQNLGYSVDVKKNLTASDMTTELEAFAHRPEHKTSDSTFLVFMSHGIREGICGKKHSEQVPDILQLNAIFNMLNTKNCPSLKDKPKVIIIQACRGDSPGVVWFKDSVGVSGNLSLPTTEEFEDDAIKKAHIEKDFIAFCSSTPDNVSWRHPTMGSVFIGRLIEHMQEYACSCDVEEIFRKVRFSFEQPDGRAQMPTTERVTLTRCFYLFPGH
Procedure, shortened: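 Recombinant human caspase 1 (0.5 units) at 37 °C in 100 mM HEPES pH 7.4, 0.1% CHAPS, 100 mM NaCl, 5 mM 2-mercaptoethanol, 2 mM EDTA, 10% sucrose, 5% DMSO final. Inhibitor (5 pM–500 µM, 9 concentrations) preincubated 10 min before adding 10 µM Ac-YVAD-AMC for 30 min. 7-AMC fluorescence read at ex 355/em 460 nm against no-enzyme controls. Duplicates, two runs; EC50 by nonlinear regression.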

[13] = molecular target: T5, Caspase-7 (Homo sapiens, UniProt P55210); assay: Inhibition of human recombinant caspase 7 assessed as accumulation of 7-amino-4-methylcoumarin substrate
T5 sequence (P55210 whole entry): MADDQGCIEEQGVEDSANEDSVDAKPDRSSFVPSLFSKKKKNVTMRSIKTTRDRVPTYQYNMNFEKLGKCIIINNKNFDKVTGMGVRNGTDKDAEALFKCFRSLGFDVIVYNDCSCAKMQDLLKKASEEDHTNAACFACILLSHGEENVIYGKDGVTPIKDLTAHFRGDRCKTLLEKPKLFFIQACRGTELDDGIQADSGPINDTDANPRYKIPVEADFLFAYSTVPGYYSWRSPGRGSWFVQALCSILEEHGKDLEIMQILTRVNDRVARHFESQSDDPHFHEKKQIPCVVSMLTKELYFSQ
Procedure, shortened: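 Isatin (5 pM–500 µM, 9 levels) preincubated 10 min, then Ac-DEVD-AMC (10 µM final) added for 30 min. 7-AMC fluorescence read at ex 355/em 460 nm against no-enzyme controls. EC50 by nonlinear regression; duplicates, two runs.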

Chain of Caspase-8 (Q14790 217-374 limits assumed): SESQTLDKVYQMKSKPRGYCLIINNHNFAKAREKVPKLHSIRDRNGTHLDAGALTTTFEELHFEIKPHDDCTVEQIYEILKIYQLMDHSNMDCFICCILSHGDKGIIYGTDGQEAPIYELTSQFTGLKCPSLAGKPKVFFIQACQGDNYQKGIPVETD
Chain of Caspase-8 (Q14790 385-479 limits assumed): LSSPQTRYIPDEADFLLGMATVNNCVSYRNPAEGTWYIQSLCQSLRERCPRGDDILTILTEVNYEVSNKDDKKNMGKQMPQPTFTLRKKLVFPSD

logP [1]: 1.61
Compound: O=C1C(=O)N(Cc2cn(CCF)nn2)c2ccc(S(=O)(=O)N3CCC[C@H]3COc3ccc(F)cc3F)cc21

Stability [2]: Stable
Compound: O=C1C(=O)N(Cc2ccc(F)cc2)c2ccc(S(=O)(=O)N3CCCC3)cc21

EC50 [3]: 50.5 nM
Compound: O=C1C(=O)N(Cc2ccc(F)cc2)c2ccc(S(=O)(=O)N3CCC[C@H]3COc3ccccc3)cc21

half-life [4]: 59.9 days
Compound: O=C1C(=O)N(Cc2ccc([125I])cc2)c2ccc(S(=O)(=O)N3CCC[C@H]3COc3ccccc3)cc21

Activity [5]: 35.7%
fold change (FC) [6]: 1.5
Activity [7]: 86.1%
Activity [8]: 61.3%
Compound: O=C1C(=O)N(Cc2cn(CC[18F])nn2)c2ccc(S(=O)(=O)N3CCC[C@H]3COc3ccc(F)cc3F)cc21

Activity [9]: inactive
Compound: O=C1C(=O)N(Cc2ccc(I)cc2)c2ccc(S(=O)(=O)N3CCC[C@H]3COc3ccccc3)cc21

EC50 [3]: 10.7 nM
Compound: O=C1C(=O)N(Cc2ccc(F)cc2)c2ccc(S(=O)(=O)N3CCC[C@H]3COC3CCOCC3)cc21

EC50 [10]: > 5000 nM
EC50 [11]: > 5000 nM
EC50 [12]: > 5000 nM
EC50 [13]: 18.3 nM
EC50 [3]: 12.6 nM
Compound: O=C1C(=O)N(Cc2ccc(F)cc2)c2ccc(S(=O)(=O)N3CCC[C@H]3COCc3cn(CCF)nn3)cc21
